Published values gathered from unrelated publications.
Read-out: metabolic stability

Cc1ccc(Nc2cnnc3ccc(-c4ccc(N5CCCN(C)CC5)cc4)cc23)cn1  hepatocyte CLint (rat; hepatocytes): 10 µL/min/10⁶ cells
Cc1ccc(N(C)c2ccc(NC(=O)CN(C)c3cccnc3N3CCCC3=O)cc2)cc1  hepatocyte CLint (rat; hepatocytes): > 92 µL/min/10⁶ cells
Cc1ccc(-c2nnc(N[C@@H](Cc3ccc(C#N)cc3)C(=O)N3CCc4ccccc43)o2)cc1  microsomal CLint (rat; liver microsomes; 10 µM; pH 7.4): 49.5 µL/min/mg
Cc1cc(S(=O)(=O)NC2CCC(CC3CCN(c4ccc(C5CCC(=O)NC5=O)cc4)CC3)CC2)ccc1Nc1ncc(C(F)(F)F)c(N2CCC[C@](C)(O)C2)n1 (stereo partly shown)  scaled CLint (rat; liver microsomes; 1 µM): < 21 mL/min/kg
CCONC(=O)N1CCC[C@H](C(=O)NCc2nc(-c3ccccc3)cs2)C1  microsomal CLint (male Sprague-Dawley rat; liver microsomes; 0.5 µM): 31 µL/min/mg
Cc1cc(S(=O)(=O)N[C@H]2C[C@H](CN3CCN(c4ccc(C5CCC(=O)NC5=O)c(Cl)c4)CC3)C2)ccc1Nc1ncc(C(F)(F)F)c(N2CCC[C@](C)(O)C2)n1 (stereo partly shown)  scaled CLint (rat; liver microsomes; 1 µM): 36 mL/min/kg
CC(C)N(c1ccc(Cl)c(F)c1)c1ccc(NC(=O)CN(C)c2ccccc2N2CCCC2=O)cn1  hepatocyte CLint (rat; hepatocytes): 62 µL/min/10⁶ cells
C[C@]1(O)CCCN(c2nc(Nc3ccc(S(=O)(=O)N[C@H]4CC[C@H](CN5CCN(c6ccc(C7CCC(=O)NC7=O)cc6F)CC5)CC4)cc3F)ncc2C(F)(F)F)C1 (stereo partly shown)  scaled CLint (rat; liver microsomes; 1 µM): < 21 mL/min/kg
Cc1[nH]c(C)c(S(=O)(=O)Nc2ccc(C(F)(F)F)c(Cl)c2)c1C(=O)N1CCC(F)(F)C1  microsomal CLint (rat; liver microsomes): 87 µL/min/mg
O=C(NCc1nc(-c2ccc(C(F)(F)F)cc2)cs1)[C@H]1CCCN(C(=O)CO[C@H]2CCCNC2)C1  microsomal CLint (male Sprague-Dawley rat; liver microsomes; 0.5 µM): 3.6 µL/min/mg
Cc1cc(S(=O)(=O)NC2CC(N3CCN(CC4CCN(c5ccc6c(c5F)n(C)c(=O)n6C5CCC(=O)NC5=O)CC4)CC3)C2)ccc1Nc1ncc(C(F)(F)F)c(N2CCCC(C)(O)C2)n1 (stereo not shown)  scaled CLint (rat; liver microsomes; 1 µM): < 21 mL/min/kg
COCC(=O)N1CCC[C@H](C(=O)NCc2nc(-c3ccc(C#N)cc3)cs2)C1  scaled CLint (male Sprague-Dawley rat; liver microsomes; 0.5 µM): 30 mL/min/kg
Cc1ccc(N(C)c2ccc(NC(=O)CN(C)c3ccccc3N3CCCC3=O)cc2)cc1  hepatocyte CLint (rat; hepatocytes): > 92 µL/min/10⁶ cells
CC(C)(N)COCC(=O)N1CCC[C@H](C(=O)NCc2nc(-c3ccc(C(F)(F)F)cc3)cs2)C1  scaled CLint (male Sprague-Dawley rat; hepatocytes; 0.5 µM): 21 mL/min/kg
COc1cc(-c2cc(C(C)=O)n3ccccc23)c(OC)cc1Cn1ccnc1  scaled CLint (rat; liver microsomes; 1 µM; pH 7.4): 145 mL/min/kg
CNS(=O)(=O)c1ccc(Nc2ncc(C(F)(F)F)c(N3CCC(C)(O)CC3)n2)c(C)c1  scaled CLint (rat; liver microsomes; 1 µM): 38 mL/min/kg
COCC(=O)N1CCC[C@H](C(=O)NCc2nc(-c3ccccc3)cs2)C1  microsomal CLint (male Sprague-Dawley rat; liver microsomes; 0.5 µM): 19 µL/min/mg
CNS(=O)(=O)c1ccc(Nc2ncc(C(F)(F)F)c(N3CCC[C@](C)(O)C3)n2)c(C)c1  scaled CLint (rat; liver microsomes; 1 µM): 40 mL/min/kg
Cc1ccc(Oc2ccc(NC(=O)CNc3ccccc3N3CCCC3=O)cc2)cc1  hepatocyte CLint (rat; hepatocytes): 58 µL/min/10⁶ cells
